Reference: paper PMC9052103 (RSC Advances, 2020)
Read-outs that look alike come from different tables or passages of the source.

How the values were obtained:
[1] = test system: S. aureus ATCC 29213; test: MIC, 96-well microtiter broth dilution; assay type: cell-based; conditions: for MIC S. aureus ATCC 29213: Table 2; for MIC: Staphylococcus aureus
[2] = test system: S. aureus ATCC 43300; test: MIC, 96-well microtiter broth dilution; assay type: cell-based; conditions: for MIC S. aureus ATCC 43300: MRSA
[3] = test system: S. aureus ATCC BAA-41; test: MIC, 96-well microtiter broth dilution; assay type: cell-based; conditions: for MIC S. aureus ATCC BAA-41: MRSA
[4] = test system: S. aureus ATCC BAA-44; test: MIC, 96-well microtiter broth dilution; assay type: cell-based
[5] = test system: S. aureus ATCC BAA-1747; test: MIC, 96-well microtiter broth dilution; assay type: cell-based; conditions: for MIC S. aureus ATCC BAA-1747: MRSA
[6] = test system: S. aureus ATCC BAA-1720; test: MIC, 96-well microtiter broth dilution; assay type: cell-based; conditions: for MIC S. aureus ATCC BAA-1720: MRSA
[7] = test system: E. faecalis ATCC 29212; test: MIC, 96-well microtiter broth dilution; assay type: cell-based
[8] = test system: E. faecium ATCC 49624; test: MIC, 96-well microtiter broth dilution; assay type: cell-based
[9] = test system: E. faecium ATCC 700221; test: MIC, 96-well microtiter broth dilution; assay type: cell-based; conditions: for MIC E. faecium ATCC 700221: Vancomycin-resistant strain, Table 2
[10] = test system: S. epidermidis ATCC 12228; test: MIC, 96-well microtiter broth dilution; assay type: cell-based
[11] = test system: B. subtilis 168; test: MIC, 96-well microtiter broth dilution; assay type: cell-based
[12] = test system: E. coli ATCC BAA-2469; test: MIC, 96-well microtiter broth dilution; assay type: cell-based; conditions: NDM-1 expressing strain
[13] = test system: A. baumannii ATCC 19606; test: MIC, 96-well microtiter broth dilution; assay type: cell-based; conditions: Multi-drug resistant strain
[14] = test system: P. aeruginosa ATCC BAA-2108; test: MIC, 96-well microtiter broth dilution; assay type: cell-based; conditions: Multi-drug resistant strain
[15] = test system: E. cloacae ATCC BAA-1143; test: MIC, 96-well microtiter broth dilution; assay type: cell-based; conditions: AmpC beta-lactamase expressing strain
[16] = test system: K. pneumoniae ATCC BAA-2470; test: MIC, 96-well microtiter broth dilution; assay type: cell-based; conditions: NDM-1 expressing strain
[17] = target: T1, S. aureus FtsZ (Staphylococcus aureus, UniProt P0A031); test: Light-scattering assay of FtsZ polymerization; assay type: biochemical; conditions: for Effect on FtsZ polymerization at a concentration gradient: 0.125–0.5 μg mL^−1; for Light scattering signal compared to control (FtsZ polymerization): same concentration, 0.125 μg mL^−1
T1 sequence (P0A031 1-390): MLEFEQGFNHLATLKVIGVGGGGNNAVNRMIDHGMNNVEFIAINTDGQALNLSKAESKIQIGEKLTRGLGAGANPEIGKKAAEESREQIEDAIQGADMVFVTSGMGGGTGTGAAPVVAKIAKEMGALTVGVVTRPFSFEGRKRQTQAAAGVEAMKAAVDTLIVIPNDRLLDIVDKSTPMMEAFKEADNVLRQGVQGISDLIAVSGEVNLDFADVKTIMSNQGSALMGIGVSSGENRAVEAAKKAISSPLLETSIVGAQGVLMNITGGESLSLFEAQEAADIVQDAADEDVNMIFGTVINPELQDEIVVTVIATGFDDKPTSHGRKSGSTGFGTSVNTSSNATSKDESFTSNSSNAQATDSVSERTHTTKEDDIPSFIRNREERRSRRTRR
Outline: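 S. aureus FtsZ (4 μM) in 50 mM MOPS pH 6.5, preincubated 10 min at 25 °C with 1% DMSO vehicle or test compound. Baseline set after adding 50 mM KCl and 10 mM MgCl2. After 10 min, 1 mM GTP added. 90° light scattering (excitation/emission 600 nm) followed for 25 min, with blank background subtracted. Rate and extent of polymerization calculated. Triplicates.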

[18] = test system: E. coli ATCC 25922; test: MIC, 96-well microtiter broth dilution; assay type: cell-based
[19] = test system: E. coli ATCC 8739; test: MIC, 96-well microtiter broth dilution; assay type: cell-based; conditions: Escherichia coli, ATCC8739, read-out: MIC E. coli ATCC 8739
[20] = test system: human bronchial epithelium cells (16HBE); test: CCK-8 cytotoxicity assay; assay type: cell-based; conditions: 48 h, read-out: IC50 16HBE
Outline: (§1)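 Cells seeded at 5000 per well and allowed to adhere overnight at 37 °C, then exposed to test compound for 48 h. CCK-8 reagent added for a further 3 h, with absorbance read at 450 nm. Triplicates.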

[21] = test system: human renal tubular epithelial cells (HK-2); test: CCK-8 cytotoxicity assay; assay type: cell-based; conditions: Epithelial cell, 48 h, read-out: IC50 HK-2
Outline: as §1

[22] = test system: mouse fibroblast cells (L929); test: CCK-8 cytotoxicity assay; assay type: cell-based; conditions: L929, 48 h, read-out: IC50 L929
Outline: as §1

[23] = target: SaFtsZ (Staphylococcus aureus, UniProt P0A031); test: SaFtsZ binding affinity assay; set-up: species or system S. aureus
Outline: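 Fluorescence titration at 25 °C in 50 mM Tris–HCl pH 7.4, 50 mM KCl, 2 mM magnesium acetate. Test compound at 3.51 or 3.68 μM titrated with SaFtsZ in 0.4 μM steps (0.4–6.4 μM), equilibrating 2 min per step. Excitation 493 nm, emission 500–700 nm, buffer-titration background subtracted. Kd obtained by nonlinear fit to an independent-site model.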

[24] = target: S. aureus FtsZ (SaFtsZ) (Staphylococcus aureus, UniProt P0A031); test: GTPase activity assay; assay type: biochemical
Outline: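 Phosphate-release kit assay: S. aureus FtsZ (7.3 μM) in assay buffer with 1% DMSO vehicle or varied concentrations of test compound. Reaction started with 200 μM GTP and run 30 min at room temperature. Colour reagent added for another 30 min to stop the reaction, and inorganic phosphate read at 620 nm. Triplicates.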

[25] = test system: Z-ring in B. subtilis; test: Visualization of Z-ring; assay type: cell-based; conditions: 0.5 × MIC, 4 h
Outline: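 B. subtilis carrying IPTG-inducible GFP-FtsZ plasmid grown in LB with 30 μg mL−1 chloramphenicol at 37 °C with shaking; overnight culture diluted to 1% in LB with 40 μM IPTG plus test compound at 0.5 × MIC, 4 h at 37 °C. Cells fixed, resuspended in PBS, placed on 0.1% (w/v) poly-L-lysine-coated slides; imaged by confocal microscopy, 40× oil immersion.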

[26] = test system: S. aureus ATCC 29213; test: In vitro drug resistance development, serial passage; assay type: cell-based
Outline: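 Serial passage against S. aureus ATCC 29213: culture from the 0.5 × MIC well of the prior MIC plate diluted to 5 × 10^5 CFU mL−1 and exposed to a range of test compound concentrations. MIC read after 24 h at 37 °C. Cycle repeated 35 times. Ciprofloxacin, vancomycin and rifampin passaged in parallel.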

[27] = test system: MRSA strains; test: MIC, summary over MRSA strains; assay type: cell-based, S. aureus; conditions: Staphylococcus aureus, read-out: MIC against MRSA

2-((E)-4-(Dimethylamino)styryl)-1-methyl-4-((Z)-(3-(3-(piperidin-1-yl)propyl)benzo[d]thiazol-2(3H)-ylidene)methyl)quinolin-1-ium iodide [Compound 4e4]
MIC S. aureus ATCC 29213 [1]: 16 µg/mL
MIC S. aureus ATCC 43300 [2]: 8 µg/mL
MIC S. aureus ATCC BAA-41 [3]: 16 µg/mL
MIC S. aureus ATCC BAA-44 [4]: 8 µg/mL
MIC S. aureus ATCC BAA-1747 [5]: 16 µg/mL
MIC S. aureus ATCC BAA-1720 [6]: 8 µg/mL
MIC E. faecalis ATCC 29212 [7]: 32 µg/mL
MIC E. faecium ATCC 49624 [8]: 32 µg/mL
MIC E. faecium ATCC 700221 [9]: 4 µg/mL
MIC S. epidermidis ATCC 12228 [10]: 2 µg/mL
MIC B. subtilis 168 [11]: 8 µg/mL
MIC E. coli ATCC BAA-2469 [12]: 8 µg/mL
MIC A. baumannii ATCC 19606 [13]: >64 µg/mL
MIC P. aeruginosa ATCC BAA-2108 [14]: 64 µg/mL
MIC E. cloacae ATCC BAA-1143 [15]: 64 µg/mL

1-Methyl-2-((E)-4-(methylthio)styryl)-4-((Z)-(3-(3-(piperidin-1-yl)propyl)benzo[d]thiazol-2(3H)-ylidene)methyl)quinolin-1-ium iodide [Compound 4e3]
MIC S. aureus ATCC 29213 [1]: 8 µg/mL
MIC S. aureus ATCC 43300 [2]: 8 µg/mL
MIC S. aureus ATCC BAA-41 [3]: 16 µg/mL
MIC S. aureus ATCC BAA-44 [4]: 8 µg/mL
MIC S. aureus ATCC BAA-1747 [5]: 16 µg/mL
MIC S. aureus ATCC BAA-1720 [6]: 16 µg/mL
MIC E. faecalis ATCC 29212 [7]: >64 µg/mL
MIC E. faecium ATCC 49624 [8]: 16 µg/mL
MIC E. faecium ATCC 700221 [9]: 8 µg/mL
MIC S. epidermidis ATCC 12228 [10]: 4 µg/mL
MIC B. subtilis 168 [11]: 8 µg/mL
MIC K. pneumoniae ATCC BAA-2470 [16]: 64 µg/mL
MIC A. baumannii ATCC 19606 [13]: 64 µg/mL
MIC E. cloacae ATCC BAA-1143 [15]: 64 µg/mL
Effect on FtsZ polymerization at a concentration gradient [17]: did not show significant change
Light scattering signal compared to control (FtsZ polymerization) [17]: almost no signal change

CC1CCN(CCCN2/C(=C/c3cc[n+](C)c4ccccc34)Sc3ccccc32)CC1.[I-] [Compound 4b4, (Z)-1-Methyl-4-((3-(3-(4-methylpiperidin-1-yl)propyl)benzo[d]thiazol-2(3H)-ylidene)methyl)quinolin-1-ium iodide]
MIC ([1]; ATCC29213): 2 µg/mL
MIC ([1]; ATCC29213, read-out: MIC S. aureus ATCC 29213): 2 µg/mL
MIC ([1]; ATCC29213, read-out: S. aureus ATCC 29213 (MIC)): 2 µg/mL
MIC ([2]; Staphylococcus aureus, ATCC43300|MRSA, read-out: MIC S. aureus ATCC 43300): 8 µg/mL
MIC ([3]; Staphylococcus aureus, ATCCBAA41|MRSA, read-out: MIC S. aureus ATCC BAA-41): 1 µg/mL
MIC ([5]; Staphylococcus aureus, ATCCBAA1747|MRSA, read-out: MIC S. aureus ATCC BAA-1747): 4 µg/mL
MIC ([6]; Staphylococcus aureus, ATCCBAA1720|MRSA, read-out: MIC S. aureus ATCC BAA-1720): 8 µg/mL
MIC ([7]; Enterococcus faecalis, ATCC29212, read-out: MIC E. faecalis ATCC 29212): 16 µg/mL
MIC ([8]; Enterococcus faecium, ATCC49624, read-out: MIC E. faecium ATCC 49624): 8 µg/mL
MIC ([9]; Enterococcus faecium, ATCC700221): 16 µg/mL
MIC ([9]; read-out: MIC against VRE): 2 to 16 µg/mL
MIC ([10]; Staphylococcus epidermidis, ATCC12228, read-out: MIC S. epidermidis ATCC 12228): 0.25 µg/mL
MIC ([18]; Escherichia coli, ATCC25922, read-out: MIC E. coli ATCC 25922): 2 µg/mL
MIC [19]: 2 µg/mL
IC50 [20]: 20.2 µg/mL
IC50 [21]: 18.6 µg/mL
IC50 [22]: 23.4 µg/mL
Kd [23]: 3.23 µM
Effect on FtsZ polymerization at a concentration gradient [17]: enhance FtsZ polymerization in a dose-dependent manner
Light scattering signal compared to control (FtsZ polymerization) [17]: significant increase in light scattering signal
Effect on GTPase activity of SaFtsZ [24]: did not show any effect
Effect on Z-ring formation (GFP-FtsZ localization) [25]: promoted the mislocalization of the FtsZ protein
Increase of MIC after 35 passages [26]: 8 fold
MIC [27]: 1 to 8 µg/mL

2-((E)-4-Hydroxystyryl)-1-methyl-4-((Z)-(3-(3-(piperidin-1-yl)propyl)benzo[d]thiazol-2(3H)-ylidene)methyl)quinolin-1-ium iodide [Compound 4e2]
MIC S. aureus ATCC 29213 [1]: 16 µg/mL
MIC S. aureus ATCC 43300 [2]: 8 µg/mL
MIC S. aureus ATCC BAA-41 [3]: 16 µg/mL
MIC S. aureus ATCC BAA-44 [4]: 16 µg/mL
MIC S. aureus ATCC BAA-1747 [5]: 32 µg/mL
MIC S. aureus ATCC BAA-1720 [6]: 16 µg/mL
MIC E. faecalis ATCC 29212 [7]: >64 µg/mL
MIC E. faecium ATCC 49624 [8]: 16 µg/mL
MIC E. faecium ATCC 700221 [9]: 8 µg/mL
MIC S. epidermidis ATCC 12228 [10]: 8 µg/mL
MIC B. subtilis 168 [11]: 4 µg/mL
MIC E. coli ATCC 25922 [18]: 4 µg/mL
MIC E. coli ATCC BAA-2469 [12]: 8 µg/mL
MIC K. pneumoniae ATCC BAA-2470 [16]: 64 µg/mL
MIC A. baumannii ATCC 19606 [13]: >64 µg/mL
MIC P. aeruginosa ATCC BAA-2108 [14]: 64 µg/mL
MIC E. cloacae ATCC BAA-1143 [15]: >64 µg/mL
